14-3-3 Bad PPI – inhibitors of 14-3-3 zeta/Bad binding, primary screen, biochemical, TR-FRET, bovine 14-3-3 zeta. 14-3-3 protein zeta/delta (Bos taurus), P63103. TR-FRET 14-3-3zeta/Dy647-pBad peptide displacement, 1 h. inhibition, % at 21.7 µM. actives 0.71% (n = 220,000);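 active = inhibition above about 70%, limit read from the data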
Target sequence (P63103 whole entry, looked up): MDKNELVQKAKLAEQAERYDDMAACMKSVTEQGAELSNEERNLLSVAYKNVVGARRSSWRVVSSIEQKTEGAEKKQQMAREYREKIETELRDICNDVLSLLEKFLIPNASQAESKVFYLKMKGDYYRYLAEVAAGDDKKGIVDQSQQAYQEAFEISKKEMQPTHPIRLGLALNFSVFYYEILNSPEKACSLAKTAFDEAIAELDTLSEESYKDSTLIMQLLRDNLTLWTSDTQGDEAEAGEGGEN
PKD1 kinase inh – inhibitors of human PKD1 kinase, biochemical, fluorescence polarization; Serine/threonine-protein kinase D1 (Homo sapiens), Q15139; PKD1 kinase fluorescence polarization assay; AID 797, 2007; actives 0.056% (n = 200,000); inhibition, % (concentration not given with the values)
eIF4E-4G inh – eIF4E–eIF4G protein interaction inhibitors, primary screen, biochemical, uHTS, TR-FRET, eIF4GI fragment; actives 0.37% (n = 220,000); TR-FRET eIF4E-eIF4GI(517-606) binding, 2 h; Eukaryotic translation initiation factor 4E (Mus musculus) + Eukaryotic translation …; inhibition, % at 21.7 µM; AID 782, 2007;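 active = inhibition above about 30%, limit read from the data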
EBV gp42 inh – Epstein-Barr virus gp42 inhibitors, primary screen, biochemical, uHTS, fluorescence polarization. Fluorescence polarization binding assay, mP read-out. inhibition, % (tested at 21.74 µM). actives 0.42% (n = 220,000)
Target sequence (Q1HVG2 whole entry, looked up): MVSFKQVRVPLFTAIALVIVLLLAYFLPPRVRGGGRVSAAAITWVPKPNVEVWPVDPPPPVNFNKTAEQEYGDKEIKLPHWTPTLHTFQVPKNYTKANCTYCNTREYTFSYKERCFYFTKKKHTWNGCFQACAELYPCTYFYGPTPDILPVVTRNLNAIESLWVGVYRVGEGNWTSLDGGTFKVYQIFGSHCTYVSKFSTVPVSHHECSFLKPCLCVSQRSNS
RBBP9 inh – human RBBP9 inhibitors, primary screen, biochemical, fluorescence polarization, FP-Rh probe, HTS; Serine hydrolase RBBP9 (Homo sapiens), O75884; recombinant RBBP9; inhibition, % at 7.94 µM; actives 0.2% (n = 220,000); AID 1515, 2009;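 active = inhibition above the campaign mean of all tested compounds plus 3 SD, cut at about 14% in these data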
Target sequence (O75884 whole entry, looked up): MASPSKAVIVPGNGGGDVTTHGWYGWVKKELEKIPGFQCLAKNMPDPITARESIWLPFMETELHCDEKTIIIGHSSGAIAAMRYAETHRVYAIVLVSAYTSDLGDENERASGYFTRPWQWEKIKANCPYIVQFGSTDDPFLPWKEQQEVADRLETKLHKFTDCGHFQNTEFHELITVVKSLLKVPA
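Controls: DMSO-treated enzyme wells and wells lacking RBBP9 | Material: RBBP9 protein | Technique: Fluorescence polarization | Replication: Single well per compound, no replicates | Buffer or medium: Tris-NaCl-Pluronic buffer, pH 8.0 | Timing: 30 min compound preincubation, 45 min probe labeling, 25 °C | Read-out basis: Percent inhibition from mP, scaled between DMSO and no-protein wells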
Large screens that a line does not name were inactive; [ ] = another dose, or the depositor's remark. Sampled rows, rich in hits. Any-hit rate of the full collection: about 1.6%. Rule as the data show it, unless noted: active = inhibition above about 50%; inactive = the rest.

O=C(COC(=O)Cc1ccc(S(=O)(=O)N2CCOCC2)s1)NCc1ccc(Cl)cc1	none
O=C(O)C1CC(c2ccccc2F)=NO1 (stereo unspecified)	eIF4E-4G inh 48
Cc1cc(NC(=O)CN(C)CCOc2ccccc2)ccc1Br	none
Cc1cccc(NC(=O)Cn2cnc3c(oc4ccccc43)c2=O)c1C	none
Cc1nc2ccccc2c(=O)n1NC(=O)CCC(=O)O	none
Oc1ccc(/C=N/N=C(c2ccccc2)c2ccccc2)c(O)c1O	eIF4E-4G inh 33[fluorescence artefact?]
C=CCN1C(=O)CSC1=Nc1cccc(O)c1	eIF4E-4G inh 30
CCOC(=O)c1ccc(N2C(=O)C3CC=CCC3C2=O)cc1 (stereo unspecified)	none
COc1ccc(CCNC(=O)CCNC(=O)c2ccc(Br)cc2)cc1OC	eIF4E-4G inh 37
O=C(O)c1cccc(-n2cccc2/C=C/[N+](=O)[O-])c1	none (no result: PKD1 kinase inh)
CC(=O)Nc1c(O)c2ccccc2[nH]c1=O	none
O=C(N/N=C/C(Br)=C/c1ccccc1)c1cnccn1	none (no result: PKD1 kinase inh)
O=C(CSc1nnc(SCc2ccccc2)s1)N/N=C/C=C/c1ccco1	EBV gp42 inh 68
CC(C)NC(=O)C(OC(=O)c1ccccc1)C(OC(=O)c1ccccc1)C(=O)O (stereo unspecified)	14-3-3 Bad PPI 70
Cc1cc(C)n(CCCNCC(O)c2ccccc2)n1 (stereo unspecified)	14-3-3 Bad PPI 85
Cc1sc2nc(CN3CCOCC3)nc(N3CCOCC3)c2c1C	14-3-3 Bad PPI 74
CC1CC(NC(=O)c2cnc3n(c2=O)CCS3)CC(C)(C)C1 (stereo unspecified)	none (no result: PKD1 kinase inh, RBBP9 inh)
CSc1nc2n(n1)C(C)C1=C(CCCC1=O)N2 (stereo unspecified)	none
CCOC(=O)C(NCc1ccco1)(NC(=O)c1ccc(OC)cc1)C(F)(F)F (stereo unspecified)	EBV gp42 inh 118
CSc1ccccc1NC(=O)c1cc(-c2cccnc2)nc2ccc(Br)cc12	14-3-3 Bad PPI 89
CCOc1ccc(NC(=O)C2CCCN(C)C2)cc1 (stereo unspecified)	none (no result: PKD1 kinase inh)
Oc1c(C(c2ccccc2Cl)N2CCCC2)ccc2cccnc12 (stereo unspecified)	none
O=C(c1nc2ccccn2c1CNCCOc1cccnc1)N1CCOCC1	none
O=C(ONc1ccc(N=NC(=O)c2ccccc2O)cc1)c1ccccc1	EBV gp42 inh 89
CCn1c(COc2ccccc2C)nnc1SCC(=O)N1CCC(C)CC1	EBV gp42 inh 76
COc1cc(-n2c(=O)c3ccccc3n(Cc3cc(=O)n4ccccc4n3)c2=O)cc(OC)c1OC	none
OC(COCC1COc2ccccc2O1)CN1CCc2ccccc2C1 (stereo unspecified)	none
COCCn1nnnc1C(C(C)C)N1CCC(Cc2ccccc2)CC1 (stereo unspecified)	14-3-3 Bad PPI 84
c1ccc2c(c1)oc1c(N3CCOCC3)ncnc12	14-3-3 Bad PPI 81
O=C(CSc1nnc(SCc2ccc(Cl)cc2)s1)N/N=C/c1c[nH]c2ccccc12	14-3-3 Bad PPI 90[fluorescence artefact?]
COc1ccc(Cn2c(=O)cc(N)n(-c3ccccc3C)c2=O)cc1	14-3-3 Bad PPI 97 (no result: PKD1 kinase inh)
CCN(CC)CCCOc1nc(C)nc2c1oc1ccccc12	14-3-3 Bad PPI 77
O=C(c1cccnc1)N1CCN(Cc2ccc3c(c2)OCO3)CC1	14-3-3 Bad PPI 76
CCOC(=O)N1CCN(C(=O)c2c(N)no[n+]2[O-])CC1	none
CCOc1ccc(CCNC(=O)CCC(=O)Nc2ccc3nc(N4CCN(C)CC4)cc(C)c3c2)cc1OCC	14-3-3 Bad PPI 91
COc1ccccc1N1C(=O)C2C(C(=O)c3ccccc3)=NN(c3ccc(C)cc3)C2C1=O (stereo unspecified)	EBV gp42 inh 119 (no result: PKD1 kinase inh)
CC(C)OC(=O)CC(=O)CSc1nc2c(cc1C#N)CCC2	none
C/C(=N\NC(=O)Cc1c(C)[nH][nH]c1=O)c1ccc(Cl)c(Cl)c1	none (no result: PKD1 kinase inh)
CCOc1ccc(C(=O)Nc2cc(-c3nc4ccccc4[nH]3)ccc2C)cc1[N+](=O)[O-]	14-3-3 Bad PPI 75
C=CCNC(=S)Nc1c(N)n(C)c(=O)n(C)c1=O	none (no result: PKD1 kinase inh)
CC(C)(C)c1[nH]nc2c1C(c1cccnc1)C(C#N)=C(N)O2 (stereo unspecified)	none
c1coc(Cn2nnnc2CN2CCN(C3CCCC3)CC2)c1	14-3-3 Bad PPI 79
COc1ccccc1/C=C(/NC(=O)c1ccc(Cl)cc1Cl)C(=O)O	14-3-3 Bad PPI 85
CCOc1cccc(/C(O)=C2/C(=O)C(=O)N(Cc3ccco3)C2c2ccncc2)c1 (stereo unspecified)	14-3-3 Bad PPI 74
O=C(Nc1cc(S(=O)(=O)N2CCCCC2)ccc1N1CCCCC1)c1ccncc1	none (no result: PKD1 kinase inh)
Cc1ccc(-c2nn3c(C)nnc3s2)cc1NC(=O)c1ccc(-c2ccc(Cl)cc2Cl)o1	14-3-3 Bad PPI 86[fluorescence artefact?]
COC(=O)C1=C(C)NC2=C(C(=O)CC(C)(C)C2)C1c1cnn(C)c1C (stereo unspecified)	none
Cc1ccc(/C=C2\CCC3=C2OC(N)=C(C#N)C3c2ccc(C)cc2)cc1 (stereo unspecified)	EBV gp42 inh 58
C/C(=N\OC(=O)c1ccc(F)cc1)c1nccs1	none
CN(C)c1ccc(/C=N/NC(=O)c2cnc3ccccc3c2)cc1	EBV gp42 inh 76 (no result: PKD1 kinase inh)
O=C(CSC1=N/C(=C/c2ccc(Cl)c(Cl)c2)C(=O)N1c1ccccc1F)NC1CC1	none
CCN(CC)S(=O)(=O)c1ccc(C(=O)OCCN2C(=O)c3cccc4c(N5CCOCC5)ccc(c34)C2=O)cc1	EBV gp42 inh 133
CCSC1=NSC2=NC(=O)/C(=C\c3coc4ccccc4c3=O)C(=N)N12	EBV gp42 inh 88
COc1ccc(-c2nc(-c3ccc(Br)cc3)no2)c(OC)c1	eIF4E-4G inh 32
C#CCOCCOCCOCCNc1nc(N2CCN(C(=O)[C@H](CCCCN)n3cc([C@@H](N)CO)nn3)CC2)nc(N2CCN(C(=O)[C@H](Cc3cc4ccccc4[nH]3)n3cc([C@@H](N)CC(C)C)nn3)CC2)n1	none
CCCCOC(=O)C(C#N)c1nc2ccccc2nc1N1CCOCC1 (stereo unspecified)	none
CCN(CC)C(=O)Cn1cc(C(=O)C(=O)NCc2ccco2)c2ccccc21	none
Cc1ccc(C)c(NC2=CC(=O)CC(C)(C)C2)c1C#N	14-3-3 Bad PPI 76
CN(C)S(=O)(=O)c1cccc(NC(=O)c2ccc3nccnc3c2)c1	none (no result: PKD1 kinase inh)
CCCCCCOC(=O)C(C#N)c1nc2ccccc2nc1N1CCOCC1 (stereo unspecified)	EBV gp42 inh 99
Cn1c(CNc2ccccc2)nc2ccccc21	none
O=C(O)/C=C/c1cn(-c2ccccc2)nc1-c1cccc([N+](=O)[O-])c1	none (no result: PKD1 kinase inh)
